Legend:
TrkB signaling = conditions: cited from earlier work
[1] = tested on: autophagy, BDNF-mTOR signaling pathway; conditions: through the BDNF-mTOR signaling pathway; cited from earlier work
[2] = tested on: primary murine hippocampal neurons; assay: Synaptic density; format: cell-based, mouse; conditions: K252a 200 nM or LY294002 1 μM, Syn3 0.2 μM, BDNF 25 ng/mL 24 hours; n = 20 neurons
[3] = tested on: Akt, GSK3α/β, S6K, S6 phosphorylation in primary murine hippocampal neurons; format: cell-based, mouse; conditions: K252a 200 nM or LY294002 1 μM for 1 hour, then Syn3 0.2 μM, BDNF 25 ng/mL 20 min; n = 5
[4] = tested on: primary murine hippocampal neurons; assay: PSD-95 puncta formation in vitro; format: cell-based, mouse; conditions: for effect of inhibitor on the effects of Syn3 (PSD-95 puncta): K252a 200 nM or LY294002 1 μM for 1 hour; for effect of inhibitor on the effects of Syn3 (PSD-95 puncta) / BDNF+Syn3–induced PSD-95 puncta formation with inhibitor: then Syn3 0.2 μM, BDNF 25 ng/mL 24 hours; for BDNF+Syn3–induced PSD-95 puncta formation with inhibitor: K252a 200 nM or LY294002 1 μM, n = 20 neurons
How it was run: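 Primary murine hippocampal neurons were pretreated with test compound (0.2 µM) for 20 min, some first with K252a (200 nM) or LY294002 (1 µM) for 1 hour, then given BDNF for 24 hours. Cells were fixed in 4% paraformaldehyde for 15 min and blocked in 0.3% Triton X-100/5% goat serum. Primary antibody ran overnight at 4°C, secondary 2 hours at room temperature. Puncta were counted per 10-µm second-order dendrite 35–45 µm from the soma.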

[5] = tested on: primary murine hippocampal neurons; assay: Dendritic spine density; format: cell-based, mouse; conditions: K252a 200 nM or LY294002 1 μM, Syn3 0.2 μM, BDNF 25 ng/mL 24 hours; n = 15 neurons
[6] = tested on: insulin receptor signaling; assay: Insulin-induced Akt-S6K signaling in primary hippocampal neurons; format: cell-based, mouse; conditions: insulin 1 μg/mL, 20 min
How it was run: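 Primary murine hippocampal neurons were pre-treated 20 min with test compound (0.2 µM) or vehicle, then with insulin (1 μg/mL) for 20 min. Cells were lysed in ice-cold RIPA for 30 min and centrifuged. Equal protein was run on SDS-PAGE and blotted to PVDF, blocked in 5% milk/TBS-T, then probed overnight at 4°C with primary antibodies and HRP secondaries. Data are mean ± SD.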

[7] = tested on: patients with conventional, treatment-resistant depression; conditions: single infusion of sub-anesthetic dose; cited from earlier work
[8] = tested on: C57BL/6J mice, corticosterone model of depression; assay: Forced swim test, corticosterone model; format: in vivo, mouse; conditions: corticosterone 20 mg/kg s.c. daily for 21 days
How it was run: (§1)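 C57BL/6J mice, 4–5 weeks old, equal numbers male and female. Corticosterone emulsified in propylene glycol given s.c. daily between 10:00 and 12:00 for 21 days; controls got vehicle. Test compound then given i.p. (1 or 10 mg/kg; in one series 1 mg/kg with testing 12 hours later, n = 9 per group). Mice acclimated to the testing room for 30 min.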

[9] = tested on: C57BL/6J mice, corticosterone model of depression; assay: Tail suspension test, corticosterone model; format: in vivo, mouse; conditions: corticosterone 20 mg/kg s.c. daily for 21 days
How it was run: as §1

[10] = tested on: C57BL/6J mice, corticosterone model of depression; assay: Sucrose preference test, corticosterone model; format: in vivo, mouse; conditions: corticosterone 20 mg/kg s.c. daily for 21 days
How it was run: as §1

[11] = tested on: platelet-derived growth factor (PDGF) receptor signaling; assay: PDGF-induced Akt-S6K signaling in primary hippocampal neurons; format: cell-based, mouse; conditions: PDGF-BB 25 ng/mL, 20 min
[12] = tested on: primary murine hippocampal neurons; assay: Sholl analysis of dendritic complexity/neurite outgrowth; format: cell-based, mouse; conditions: BDNF 25 ng/mL, 24h; n = 26 neurons

## O=c1cc(-c2ccccc2)oc2c(O)c(O)ccc12 [7,8-DHF, 7,8-dihydroxyflavone]
TrkB signaling
  TrkB signaling and antidepressant responses: stimulates TrkB signaling and promotes rapid antidepressant responses

## CN[C@]1(c2ccccc2Cl)CCCCC1=O [esketamine]
[1]
  autophagy: acts to inhibit autophagy

## COC(=O)[C@@]1(O)C[C@H]2O[C@]1(C)n1c3ccccc3c3c4c(c5c6ccccc6n2c5c31)C(=O)NC4 [K252a]
[2]
  effect of Syn3 on synaptic density with inhibitor: blocked the effect of Syn3 on synaptic density
[3]
  BDNF plus Syn3 stimulation of Akt and S6K phosphorylation with inhibitor: blocked
[4]
  effect of inhibitor on the effects of Syn3 (PSD-95 puncta): blocked the effects of Syn3
  BDNF+Syn3–induced PSD-95 puncta formation with inhibitor: reversed
[5]
  density of dendritic spines, BDNF + Syn3 with inhibitor: reversed

## O=c1cc(N2CCOCC2)oc2c(-c3ccccc3)cccc12 [LY294002]
[2]
  effect of Syn3 on synaptic density with inhibitor: blocked the effect of Syn3 on synaptic density
[3]
  BDNF plus Syn3 stimulation of Akt and S6K phosphorylation with inhibitor: blocked
[4]
  effect of inhibitor on the effects of Syn3 (PSD-95 puncta): blocked the effects of Syn3
  BDNF+Syn3–induced PSD-95 puncta formation with inhibitor: reversed
[5]
  density of dendritic spines, BDNF + Syn3 with inhibitor: reversed

## insulin: recombinant insulin
[6]
  Akt and S6K phosphorylation: increased Akt and S6K phosphorylation

## CNC1(c2ccccc2Cl)CCCCC1=O (centres unmarked) [ketamine]
[7]
  antidepressant effects in patients: produces rapid antidepressant effects in patients with conventional, treatment-resistant depression

## C[C@]12C[C@H](O)[C@H]3[C@@H](CCC4=CC(=O)CC[C@@]43C)[C@@H]1CC[C@@H]2C(=O)CO [corticosterone]
[8]
  immobility time (effect of inducer), forced swim test: increased immobility time
[9]
  immobility time (effect of inducer), tail suspension test: increased immobility time
[10]
  sucrose intake (effect of inducer): decreased sucrose intake

B1: PDGF: recombinant platelet-derived growth factor (protein, UniProt P01127 82-190, looked up)
Platelet-derived growth …: SLGSLTIAEPAMIAECKTRTEVFEISRRLIDRTNANFLVWPPCVEVQRCSGCCNNRNVQCRPTQVQLRPVQVRKIEIVRKKPIFKKATVTLEDHLACKCETVAAARPVT
[11]
  Akt and S6K phosphorylation: increased Akt and S6K phosphorylation

B2: brain-derived neurotrophic factor (protein, UniProt P23560 19-247, looked up)
Neurotrophic factor BDNF …: APMKEANIRGQGGLAYPGVRTHGTLESVNGPKAGSRGLTSLADTFEHVIEELLDEDQKVRPNEENNKDADLYTSRVMLSSQVPLEPPLLFLLEEYKNYLDAANMSMRVRRHSDPARRGELSVCDSISEWVTAADKKTAVDMSGGTVTVLEKVPVSKGQLKQYFYETKCNPMGYTKEGCRGIDKRHWNSQCRTTQSYVRALTMDSKKRIGWRFIRIDTSCVCTLTIKRGR
[12]
  dendritic complexity and number of neurite crossings: significantly enhanced dendritic complexity and the number of neurite crossings
[4]; BDNF 25 ng/mL, 24h
  number of PSD-95 puncta: increased the number of PSD-95 puncta
